Source: ChEMBL document CHEMBL5058577, “EUbOPEN Chemogenomics Library 2 (Multiplex)” (2022)

Test system: HEK-293T
Assay: Multiplex assay against HEK293T
Assay type: toxicity, cell-based
Settings: human
Summary of the method: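 Per cents of healthy-nucleus cells form the tubulin, mitochondrial-mass and membrane-permeability phenotype values. Live cells were stained at seeding with Hoechst33342, BioTracker Green Microtubule Cytoskeleton Dye, MitoTracker Red and Annexin V Alexa Fluor 680. After compound addition they were imaged on a CQ1 microscope at 37°C and 5% CO2, and CellPathfinder machine-learning gating split them into Hoechst high-intensity objects or normal cells, normal cells into healthy, pyknosed or fragmented nuclei, and pyknosed cells into mitotic or apoptotic.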

[1] = 12 h, 1 µM, compound concentration 1 uM, replicate 1
[2] = 12 h, 1 µM, compound concentration 1 uM, replicate 2
[3] = 12 h, 10 µM, compound concentration 10 uM, replicate 1
[4] = 12 h, 10 µM, compound concentration 10 uM, replicate 2
[5] = 24 h, 1 µM, compound concentration 1 uM, replicate 1
[6] = 24 h, 1 µM, compound concentration 1 uM, replicate 2
[7] = 24 h, 10 µM, compound concentration 10 uM, replicate 1
[8] = 24 h, 10 µM, compound concentration 10 uM, replicate 2
[9] = 48 h, 1 µM, compound concentration 1 uM, replicate 1
[10] = 48 h, 1 µM, compound concentration 1 uM, replicate 2
[11] = 48 h, 10 µM, compound concentration 10 uM, replicate 1
[12] = 48 h, 10 µM, compound concentration 10 uM, replicate 2

CN1CCN2c3ncccc3Cc3ccccc3C2C1 (centres undefined) [MIRTAZAPINE]
Population Apoptotic (%) [1]: 58% | Population Fragmented Nuclei (%) [1]: 4% | Population Healthy Nuclei (%) [1]: 88% | Population Hoechst High Intensity Objects (%) [1]: 5% | Population Membrane Permeable-Phenotype (%) [1]: 0% | Population Mitochondria Different-Phenotype (%) [1]: 41% | Population Mitotic Cells (%) [1]: 41% | Population Normal (%) [1]: 94% | Population Pyknosed Nuclei (%) [1]: 7% | Population Tubulin-Different-Phenotype (%) [1]: 22% | Total Cell Count [1]: 402 | Population Apoptotic (%) [2]: 51% | Population Fragmented Nuclei (%) [2]: 3% | Population Healthy Nuclei (%) [2]: 79% | Population Hoechst High Intensity Objects (%) [2]: 7% | Population Mitochondria Different-Phenotype (%) [2]: 68% | Population Mitotic Cells (%) [2]: 48% | Population Normal (%) [2]: 92% | Population Pyknosed Nuclei (%) [2]: 17% | Population Tubulin-Different-Phenotype (%) [2]: 21% | Total Cell Count [2]: 329 | Population Apoptotic (%) [3]: 45% | Population Fragmented Nuclei (%) [3]: 9% | Population Healthy Nuclei (%) [3]: 75% | Population Hoechst High Intensity Objects (%) [3]: 6% | Population Membrane Permeable-Phenotype (%) [3]: 0% | Population Mitochondria Different-Phenotype (%) [3]: 49% | Population Mitotic Cells (%) [3]: 54% | Population Normal (%) [3]: 93% | Population Pyknosed Nuclei (%) [3]: 15% | Population Tubulin-Different-Phenotype (%) [3]: 43% | Total Cell Count [3]: 228 | Population Apoptotic (%) [4]: 47% | Population Fragmented Nuclei (%) [4]: 5% | Population Healthy Nuclei (%) [4]: 79% | Population Membrane Permeable-Phenotype (%) [4]: 1% | Population Mitochondria Different-Phenotype (%) [4]: 64% | Population Mitotic Cells (%) [4]: 52% | Population Tubulin-Different-Phenotype (%) [4]: 36% | Total Cell Count [4]: 240 | Population Apoptotic (%) [5]: 33% | Population Fragmented Nuclei (%) [5]: 9% | Population Healthy Nuclei (%) [5]: 80% | Population Hoechst High Intensity Objects (%) [5]: 3% | Population Membrane Permeable-Phenotype (%) [5]: 0% | Population Mitochondria Different-Phenotype (%) [5]: 35% | Population Mitotic Cells (%) [5]: 66% | Population Normal (%) [5]: 97% | Population Pyknosed Nuclei (%) [5]: 10% | Population Tubulin-Different-Phenotype (%) [5]: 18% | Total Cell Count [5]: 601 | Population Apoptotic (%) [6]: 42% | Population Fragmented Nuclei (%) [6]: 6% | Population Healthy Nuclei (%) [6]: 79% | Population Hoechst High Intensity Objects (%) [6]: 6% | Population Mitochondria Different-Phenotype (%) [6]: 47% | Population Mitotic Cells (%) [6]: 57% | Population Normal (%) [6]: 93% | Population Pyknosed Nuclei (%) [6]: 14% | Population Tubulin-Different-Phenotype (%) [6]: 17% | Total Cell Count [6]: 373 | Population Apoptotic (%) [7]: 44% | Population Fragmented Nuclei (%) [7]: 9% | Population Healthy Nuclei (%) [7]: 78% | Population Hoechst High Intensity Objects (%) [7]: 3% | Population Membrane Permeable-Phenotype (%) [7]: 0% | Population Mitochondria Different-Phenotype (%) [7]: 40% | Population Mitotic Cells (%) [7]: 55% | Population Normal (%) [7]: 96% | Population Pyknosed Nuclei (%) [7]: 12% | Population Tubulin-Different-Phenotype (%) [7]: 28% | Total Cell Count [7]: 274 | Population Apoptotic (%) [8]: 32% | Population Fragmented Nuclei (%) [8]: 5% | Population Healthy Nuclei (%) [8]: 80% | Population Hoechst High Intensity Objects (%) [8]: 5% | Population Mitochondria Different-Phenotype (%) [8]: 44% | Population Mitotic Cells (%) [8]: 67% | Population Normal (%) [8]: 94% | Population Pyknosed Nuclei (%) [8]: 13% | Population Tubulin-Different-Phenotype (%) [8]: 18% | Total Cell Count [8]: 314 | Population Apoptotic (%) [9]: 23% | Population Fragmented Nuclei (%) [9]: 11% | Population Healthy Nuclei (%) [9]: 82% | Population Hoechst High Intensity Objects (%) [9]: 2% | Population Membrane Permeable-Phenotype (%) [9]: 1% | Population Mitochondria Different-Phenotype (%) [9]: 19% | Population Mitotic Cells (%) [9]: 76% | Population Normal (%) [9]: 97% | Population Pyknosed Nuclei (%) [9]: 6% | Population Tubulin-Different-Phenotype (%) [9]: 13% | Total Cell Count [9]: 885 | Population Apoptotic (%) [10]: 44% | Population Fragmented Nuclei (%) [10]: 13% | Population Healthy Nuclei (%) [10]: 80% | Population Hoechst High Intensity Objects (%) [10]: 3% | Population Membrane Permeable-Phenotype (%) [10]: 0% | Population Mitochondria Different-Phenotype (%) [10]: 21% | Population Mitotic Cells (%) [10]: 55% | Population Normal (%) [10]: 96% | Population Tubulin-Different-Phenotype (%) [10]: 9% | Total Cell Count [10]: 562 | Population Apoptotic (%) [11]: 31% | Population Fragmented Nuclei (%) [11]: 14% | Population Healthy Nuclei (%) [11]: 74% | Population Hoechst High Intensity Objects (%) [11]: 2% | Population Membrane Permeable-Phenotype (%) [11]: 0% | Population Mitochondria Different-Phenotype (%) [11]: 36% | Population Mitotic Cells (%) [11]: 68% | Population Normal (%) [11]: 97% | Population Pyknosed Nuclei (%) [11]: 10% | Population Tubulin-Different-Phenotype (%) [11]: 20% | Total Cell Count [11]: 390 | Population Apoptotic (%) [12]: 30% | Population Fragmented Nuclei (%) [12]: 11% | Population Healthy Nuclei (%) [12]: 81% | Population Hoechst High Intensity Objects (%) [12]: 3% | Population Mitochondria Different-Phenotype (%) [12]: 30% | Population Mitotic Cells (%) [12]: 69% | Population Normal (%) [12]: 96% | Population Pyknosed Nuclei (%) [12]: 7% | Population Tubulin-Different-Phenotype (%) [12]: 12% | Total Cell Count [12]: 521
